The values below come from ChEMBL document CHEMBL4041486, “Vobasinyl-Iboga Alkaloids from Tabernaemontana elegans: Cell Cycle Arrest and Apoptosis-Inducing Activity in HCT116 Colon Cancer Cells” (J Nat Prod, 2016).

Test [1] has as its system HCT-116. Nature of the test: Growth inhibition of human HCT116 cells after 72 hrs by MTS assay. Format: functional, cell-based. The conditions noted are these: HCT-116, 72 h. An outline of the steps: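 HCT116 grown in McCoy's 5A, 10% FBS, 37 °C, 5% CO2; 5000 cells/well; compound in DMSO added 24 h after plating, 72 h exposure. Viability by MTS/PMS reduction to formazan, absorbance 490 nm. IC50 with 95% CI by curve fit; at least three independent experiments.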

The subject of another test is HepG2. The experiment in a line: Growth inhibition of human HepG2 cells after 72 hrs by MTS assay. Format: functional, cell-based. To be noted: HepG2, 72 h. An outline of the steps:
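HepG2 grown in DMEM with 10% FBS and 1% nonessential amino acids; 5000 cells/well; medium replaced with DMSO-dissolved compound 24 h post-seeding, 72 h exposure. MTS formazan absorbance read at 490 nm. IC50 derived with 95% CI; at least three independent experiments.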

In test [2] the test system is HCT-116. The experiment in a line: Cell cycle arrest in human HCT116 cells assessed as accumulation at G1 phase at antiproliferative IC50 after 24 hrs by propidium iodide staining based flow cytometry (reference value: 31%). Format: functional.
The test system of test [3] is HCT-116. Nature of the test: Cell cycle arrest in human HCT116 cells assessed as accumulation at S phase at antiproliferative IC50 after 24 hrs by propidium iodide staining based flow cytometry (reference value: 38.8%). Format: functional.
The subject of test [4] is HCT-116. Nature of the test: Cell cycle arrest in human HCT116 cells assessed as accumulation at G2/M phase at antiproliferative IC50 after 24 hrs by propidium iodide staining based flow cytometry (reference value: 30.2%). Format: functional.
Test [5] has as its system HCT-116. The experiment in a line: Cell cycle arrest in human HCT116 cells assessed as accumulation at G1 phase at 2 times antiproliferative IC50 after 24 hrs by propidium iodide staining based flow cytometry (reference value: 31%). Type of test: functional.
Test [6] has as its system HCT-116. Nature of the test: Cell cycle arrest in human HCT116 cells assessed as accumulation at S phase at 2 times antiproliferative IC50 after 24 hrs by propidium iodide staining based flow cytometry (reference value: 38.8%). Format: functional.
The test system of test [7] is HCT-116. Nature of the test: Cell cycle arrest in human HCT116 cells assessed as accumulation at G2/M phase at 2 times antiproliferative IC50 after 24 hrs by propidium iodide staining based flow cytometry (reference value: 30.2%). Format: functional.
The subject of test [8] is HCT-116. Nature of the test: Cytotoxicity against human HCT116 cells assessed as cell death at antiproliferative IC50 after 72 hrs by LDH release assay relative to control. Format: functional. An outline of the steps: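 HCT116 cells grown in McCoy's 5A with 10% FBS at 37 °C, 5% CO2, and treated 24 h after plating for 72 h with compound or DMSO vehicle. Supernatants were spun at 250g for 2 min, and attached cells were lysed. LDH reagent was added for 15 min at room temperature in the dark, and absorbance was read at 490/620 nm. Release = supernatant/(supernatant + lysate) LDH, fold over DMSO; mean ± SEM, ≥3 experiments.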

Test [9] relates to HCT-116. Nature of the test: Induction of apoptosis in human HCT116 cells assessed as apoptotic nuclei at antiproliferative IC50 after 24 hrs by Hoechst 33258 staining based fluorescence microscopic method (reference value: <2%). Type of test: functional. The method, boiled down: (§1)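 HCT116 seeded 150 000 cells per 35 mm dish; treated 24 h, fixed in 4% paraformaldehyde in PBS pH 7.4, 10 min 25 °C, stained Hoechst 33258 5 μg/mL, 5 min. Fluorescence microscopy; condensed or fragmented chromatin scored apoptotic; three random fields of about 100 nuclei per sample; percent apoptotic nuclei, mean ± SEM, ≥3 experiments.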

Test [10] relates to HCT-116. The experiment in a line: Induction of apoptosis in human HCT116 cells assessed as apoptotic nuclei at 2 times antiproliferative IC50 after 24 hrs by Hoechst 33258 staining based fluorescence microscopic method (reference value: <2%). Format: functional. The method, boiled down:
as §1

Test [11] concerns HCT-116. The experiment in a line: Induction of apoptosis in human HCT116 cells assessed as caspase-3/7 activation at antiproliferative IC50 after 24 hrs by Caspase-Glo assay relative to DMSO control. Format: functional. The method, boiled down: (§2)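 HCT116 at 5000 cells/well exposed 24 h. Caspase-Glo 3/7 reagent (DEVD-aminoluciferin substrate) 75 μL/well, 30 min room temperature for lysis and signal build-up; luminescence read. Activity expressed as fold of the reference treatment (DMSO vehicle or 5-FU); mean ± SEM, at least three experiments.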

Test [12] deals with HCT-116. The experiment in a line: Induction of apoptosis in human HCT116 cells assessed as caspase-3/7 activation at antiproliferative IC50 after 24 hrs by Caspase-Glo assay relative to 5-fluorouracil. Format: functional. The method, boiled down: as §2

As for `CC[C@H]1CN(C)[C@H]2Cc3c([nH]c4ccccc34)[C@H](c3cc4c5c([nH]c4cc3OC)C3(C(=O)OC)CC4C[C@H](CC)[C@@H]3N(CC5)C4=O)C[C@@H]1C2C(=O)OC` (stereo partly drawn), the IC50 is 8.8 µM in the test with HCT-116 [1] and > 10 µM in the test with HepG2. The Activity in the test on HCT-116 [2] was 34.4%; in the test on HCT-116 [3], 39.4%; with HCT-116 [4], 26.2 - 32%; in the test with HCT-116 [5] it was 32%; in the test with HCT-116 [6], 17.5%; with HCT-116 [7], 44 - 50.5%. Moreover, the Activity came to 16% in the test with HCT-116 [9] and 37% in the test on HCT-116 [10]. Moreover, the “fold change (FC)” value in the test with HCT-116 [8] is listed as 2.5 - 2.8; with HCT-116 [11], 1.6 - 5.2; in the test with HCT-116 [12], 1.5 - 3.7.

Take `CC[C@H]1CN(C)[C@H]2Cc3c([nH]c4ccccc34)[C@H](c3c(OC)ccc4c5c([nH]c34)C3(C(=O)OC)C[C@@H]4C[C@H]([C@H](C)O)[C@@H]3N(CC5)C4)C[C@@H]1C2C(=O)OC` (stereo partly drawn): the IC50 in the test with HCT-116 [1] is 8.4 µM; in the test on HepG2 it was > 10 µM. Moreover, the Activity with HCT-116 [2] is listed as 42.3 - 49%; in the test with HCT-116 [3], 39.3%; in the test on HCT-116 [4], 18.5%; with HCT-116 [5] it was 55 - 65%; in the test on HCT-116 [6] it was 19.3%; in the test with HCT-116 [7], 15.7%. The Activity with HCT-116 [9] came to 11%; in the test with HCT-116 [10], 13%. The “fold change (FC)” value in the test on HCT-116 [8] is 2.5 - 2.8; with HCT-116 [11] it was 1.6 - 5.2; with HCT-116 [12], 1.5 - 3.7.

Take `CC[C@H]1CN(C)[C@H]2Cc3c([nH]c4ccccc34)[C@H](c3c(OC)ccc4c5c([nH]c34)C3(C(=O)OC)CC4C[C@H](CC)[C@@H]3N(CC5)C4=O)C[C@@H]1C2C(=O)OC` (stereo partly drawn): the IC50 in the test with HCT-116 [1] and in the test with HepG2 was > 10 µM in each case. Further, the Activity is given as 41.7 - 46% with HCT-116 [2]; 36.5% in the test on HCT-116 [3]; 21.8% in the test on HCT-116 [4]; 62 - 67.2% in the test with HCT-116 [5]; 15.9% with HCT-116 [6]; 16.9% with HCT-116 [7]. In addition, the Activity with HCT-116 [9] amounted to 16%; in the test with HCT-116 [10], 25%. Moreover, the figures for the “fold change (FC)” value with HCT-116 [8], in the test on HCT-116 [11] and in the test with HCT-116 [12] were 2.5 - 2.8, 1.6 - 5.2 and 1.5 - 3.7, respectively.

On to `O=c1[nH]cc(F)c(=O)[nH]1` [FLUOROURACIL], for which the results for the IC50 in the test with HCT-116 [1] and in the test with HepG2 were 2.5 µM and > 10 µM, respectively. Moreover, the Activity with HCT-116 [2] worked out at 21.3%; with HCT-116 [3], 78.7%; with HCT-116 [4], 0%; in the test on HCT-116 [5], 39.8%; with HCT-116 [6] it was 55.7%; in the test on HCT-116 [7] it was 4.48%. In addition, the “fold change (FC)” value with HCT-116 [8] is listed as 2.2 - 2.5.

With `CC[C@H]1CN(C)[C@H]2Cc3c([nH]c4ccccc34)[C@H](c3cc4c5c([nH]c4cc3OC)C3(C(=O)OC)C[C@@H]4C[C@H](CC)[C@@H]3N(CC5)C4)C[C@@H]1C2C(=O)OC` (stereo partly drawn), the IC50 is 8.5 µM in the test on HCT-116 [1] and > 10 µM with HepG2. For the same compound, the Activity in the test with HCT-116 [2] was 2.39%; in the test with HCT-116 [3], 21.9%; with HCT-116 [4], 75.7 - 77%; with HCT-116 [5], 27.7%; in the test with HCT-116 [6], 28.5%; in the test with HCT-116 [7], 43.8 - 47%. For the same compound, the figures for the Activity in the test with HCT-116 [9] and in the test on HCT-116 [10] were 31% and 40%, respectively. Moreover, the “fold change (FC)” value in the test with HCT-116 [8] is given as 2.5 - 2.8; in the test with HCT-116 [11], 1.6 - 5.2; with HCT-116 [12] it was 1.5 - 3.7.

In the case of `CC[C@@H]1CN(C)[C@H]2Cc3c([nH]c4ccccc34)[C@H](c3c(OC)ccc4c5c([nH]c34)C3(C(=O)OC)C[C@@H]4C[C@H](CC)[C@@H]3N(CC5)C4)C[C@@H]1C2C(=O)OC` (stereo partly drawn), the IC50 in the test with HCT-116 [1] and with HepG2 was > 10 µM throughout.
